Calls of active or inactive are those of the source. The calls are words filed in the database; no cut-off is given here.
How the values were obtained:
[1] = target: T1, ATP-dependent translocase ABCB1 (Homo sapiens, UniProt P08183); assay: Modulation of p-gp (unknown origin) transfected in human MDA435/LCC6MDR cells assessed as potentiation of paclitaxel-induced cytotoxicity at 1 uM after 5 days by MTS assay relative to untreated control; type: cell-based; details: 120 h
Procedure, shortened: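 6000 LCC6MDR or LCC6 cells per well co-incubated with paclitaxel with or without 1 μM modulator for 5 days at 37 °C. […] RF = IC50 without modulator divided by IC50 with modulator. N = 2–3 experiments; mean ± SEM.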

[2] = species: Homo sapiens; assay: Ratio of compound activity to verapamil activity for modulation of p-gp (unknown origin) transfected in human MDA435/LCC6MDR cells assessed as potentiation of paclitaxel-induced cytotoxicity; type: cell-based
[3] = species: Homo sapiens; assay: Ratio of verapamil EC50 to compound EC50 for modulation of p-gp (unknown origin) transfected in human MDA435/LCC6MDR cells assessed as reversal of paclitaxel resistance; type: cell-based
[4] = target: T1, ATP-dependent translocase ABCB1; assay: Modulation of p-gp (unknown origin) transfected in human MDA435/LCC6MDR cells assessed as increase in intracellular drug accumulation at 20 to 200 uM after 150 mins by reverse phase-HPLC analysis; type: cell-based; details: 2.5 h
Procedure, shortened: (§1)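 3 × 10^6 LCC6 or LCC6MDR cells incubated with 20 or 200 μM analogue at 37 °C for 150 min. Cells were then pelleted, washed with cold PBS pH 7.4, lysed in 100% methanol by vortexing for 5 min and spun. The supernatant was analysed by reversed-phase C18 HPLC with UV-vis detection. N = 2 independent experiments.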

[5] = system: L929; assay: Cytotoxicity against mouse L929 cells assessed as growth inhibition after 3 days by MTS assay; type: cell-based; details: L929, 72 h
Procedure, shortened: (§2)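 10 000 cells per well exposed to a concentration series of analogue for 3 days at 37 °C. Growth read by MTS proliferation assay and IC50 determined. Cells were cultured in DMEM with 10% heat-inactivated FBS and penicillin/streptomycin at 37 °C under 5% CO2.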

[6] = Cytotoxicity against human MDA435/LCC6 cells assessed as growth inhibition after 3 days by MTS assay; type: functional, cell-based; details: MDA-435/LCC6, 72 h; procedure, shortened: as §2
[7] = system: MDA-435/LCC6; assay: Induction of doxorubicin accumulation in human MDA435/LCC6 cells at 1 uM after 150 mins by spectrofluorometric analysis; type: functional, cell-based
Procedure, shortened: (§3)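 1 × 10^6 LCC6 or LCC6MDR cells incubated with 20 μM doxorubicin plus 1 μM analogue at 37 °C for 150 min; 0.1% DMSO served as negative control. Cells were washed with cold PBS and lysed in 0.75 M HCl/0.2% Triton X-100 in 2-propanol. Supernatant DOX fluorescence was read at ex 460/em 610 nm. N = 3–5 experiments; Student's t test.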

[8] = target: T2, Broad substrate specificity ATP-binding cassette transporter ABCG2 (Homo sapiens, UniProt Q9UNQ0); assay: Modulation of BCRP (unknown origin) transfected in human HEK293/R2 cells assessed as potentiation of topotecan-induced cytotoxicity at 1 uM after 5 days by MTS assay relative to untreated control; type: cell-based; details: hek293/r2, 120 h
T2 sequence (Q9UNQ0 whole entry): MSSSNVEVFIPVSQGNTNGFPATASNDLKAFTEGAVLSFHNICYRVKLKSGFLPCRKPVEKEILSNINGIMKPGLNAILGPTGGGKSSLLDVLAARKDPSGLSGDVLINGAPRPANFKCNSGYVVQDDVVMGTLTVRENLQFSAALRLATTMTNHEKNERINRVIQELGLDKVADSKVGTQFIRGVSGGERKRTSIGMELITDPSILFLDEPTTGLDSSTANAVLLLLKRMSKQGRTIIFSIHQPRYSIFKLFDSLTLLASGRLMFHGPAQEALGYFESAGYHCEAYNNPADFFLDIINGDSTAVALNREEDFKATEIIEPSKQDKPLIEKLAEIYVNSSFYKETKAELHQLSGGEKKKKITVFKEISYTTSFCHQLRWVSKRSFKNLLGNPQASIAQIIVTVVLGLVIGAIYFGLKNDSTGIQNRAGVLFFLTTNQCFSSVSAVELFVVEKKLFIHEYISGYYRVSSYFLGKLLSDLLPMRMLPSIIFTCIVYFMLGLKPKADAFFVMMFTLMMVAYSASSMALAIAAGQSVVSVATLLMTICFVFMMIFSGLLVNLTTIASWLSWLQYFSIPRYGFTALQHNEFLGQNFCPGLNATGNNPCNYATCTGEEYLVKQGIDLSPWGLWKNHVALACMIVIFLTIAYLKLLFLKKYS
Procedure, shortened: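 4500 HEK293/R2 or HEK293/pcDNA3.1 cells per well co-incubated with topotecan with or without 1 μM modulator for 5 days at 37 °C. Readout was MTS/PMS absorbance at 490 nm after 2 h. RF = IC50 without modulator divided by IC50 with modulator. N = 2–4 experiments.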

[9] = target: T1, ATP-dependent translocase ABCB1; assay: Inhibition of p-gp (unknown origin) transfected in human MDA435/LCC6MDR cells assessed as reversal of doxorubicin drug resistance relative to control; type: cell-based
[10] = target: T1, ATP-dependent translocase ABCB1; assay: Modulation of p-gp (unknown origin) transfected in human MDA435/LCC6MDR cells assessed as induction of doxorubicin accumulation at 1 uM after 150 mins by spectrofluorometric analysis relative to control; type: cell-based; details: 2.5 h; procedure, shortened: as §3
[11] = system: P-gp (unknown origin); assay: Therapeutic index, ratio of IC50 for mouse L929 cells to EC50 for modulation of p-gp (unknown origin) transfected in human MDA435/LCC6MDR cells assessed as reversal of paclitaxel resistance; type: cell-based; details: read-out: Ratio IC50/EC50
Procedure, shortened: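 Therapeutic index = L929 cytotoxicity IC50 (10 000 cells, 3-day MTS) divided by EC50 for reversing paclitaxel resistance in LCC6MDR (5-day MTS co-incubation with modulator series). N = 2–5 experiments.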

[12] = Drug uptake in human MDA435/LCC6 cells at 20 to 200 uM after 150 mins by reverse phase-HPLC analysis; type: ADME, cell-based; details: mda-435/lcc6, 2.5 h; procedure, shortened: as §1
[13] = Cytotoxicity against human MDA435/LCC6MDR cells assessed as growth inhibition after 3 days by MTS assay; type: functional, cell-based; details: 72 h; procedure, shortened: as §2
[14] = target: Multidrug resistance-associated protein 1 (Homo sapiens, UniProt P33527); assay: Modulation of MRP1 (unknown origin) transfected in human 2008/MRP1 cells assessed as potentiation of doxorubicin-induced cytotoxicity at 1 uM after 5 days by MTS assay relative to untreated control; type: cell-based; details: 2008/mrp1, 120 h
Sequence of Multidrug resistance-associated protein 1 (P33527 whole entry): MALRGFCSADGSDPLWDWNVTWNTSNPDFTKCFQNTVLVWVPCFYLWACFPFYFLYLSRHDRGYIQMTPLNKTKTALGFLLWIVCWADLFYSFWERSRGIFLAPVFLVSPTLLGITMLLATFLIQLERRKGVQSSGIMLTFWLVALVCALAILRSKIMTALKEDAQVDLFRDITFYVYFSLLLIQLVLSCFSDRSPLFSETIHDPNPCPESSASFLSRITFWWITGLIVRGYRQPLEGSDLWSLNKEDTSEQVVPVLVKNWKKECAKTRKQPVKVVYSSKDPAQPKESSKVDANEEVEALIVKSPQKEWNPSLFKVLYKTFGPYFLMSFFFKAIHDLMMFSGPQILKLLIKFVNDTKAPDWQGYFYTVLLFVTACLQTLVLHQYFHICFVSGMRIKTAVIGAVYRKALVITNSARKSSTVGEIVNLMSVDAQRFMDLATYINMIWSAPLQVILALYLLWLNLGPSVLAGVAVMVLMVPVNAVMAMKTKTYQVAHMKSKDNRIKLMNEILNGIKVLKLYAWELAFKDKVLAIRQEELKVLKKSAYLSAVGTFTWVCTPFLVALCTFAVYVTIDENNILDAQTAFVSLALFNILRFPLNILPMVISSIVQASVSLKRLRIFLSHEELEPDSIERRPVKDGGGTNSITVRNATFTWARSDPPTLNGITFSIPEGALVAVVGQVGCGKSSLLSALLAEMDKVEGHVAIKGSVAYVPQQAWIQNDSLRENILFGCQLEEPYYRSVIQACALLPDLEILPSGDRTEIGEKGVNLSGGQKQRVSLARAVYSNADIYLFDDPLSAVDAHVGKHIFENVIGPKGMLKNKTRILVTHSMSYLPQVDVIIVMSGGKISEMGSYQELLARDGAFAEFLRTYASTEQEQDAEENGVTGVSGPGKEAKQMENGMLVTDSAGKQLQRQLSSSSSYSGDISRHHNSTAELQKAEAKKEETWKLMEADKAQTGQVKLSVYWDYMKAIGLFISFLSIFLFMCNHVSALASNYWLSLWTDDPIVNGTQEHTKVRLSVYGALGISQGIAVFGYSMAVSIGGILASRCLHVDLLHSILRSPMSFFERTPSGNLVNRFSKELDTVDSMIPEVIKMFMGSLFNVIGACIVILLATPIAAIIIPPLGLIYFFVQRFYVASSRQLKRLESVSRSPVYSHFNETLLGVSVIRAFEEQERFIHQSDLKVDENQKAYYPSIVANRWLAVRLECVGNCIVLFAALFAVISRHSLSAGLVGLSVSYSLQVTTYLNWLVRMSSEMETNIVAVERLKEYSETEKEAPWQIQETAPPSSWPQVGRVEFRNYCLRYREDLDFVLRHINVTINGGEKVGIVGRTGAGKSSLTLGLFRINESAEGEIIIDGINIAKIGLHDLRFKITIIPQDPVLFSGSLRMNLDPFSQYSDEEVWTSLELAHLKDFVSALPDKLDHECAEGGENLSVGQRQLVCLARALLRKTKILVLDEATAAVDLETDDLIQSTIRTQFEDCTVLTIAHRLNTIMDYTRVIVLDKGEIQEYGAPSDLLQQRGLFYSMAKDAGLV

T1 sequence (P08183 whole entry): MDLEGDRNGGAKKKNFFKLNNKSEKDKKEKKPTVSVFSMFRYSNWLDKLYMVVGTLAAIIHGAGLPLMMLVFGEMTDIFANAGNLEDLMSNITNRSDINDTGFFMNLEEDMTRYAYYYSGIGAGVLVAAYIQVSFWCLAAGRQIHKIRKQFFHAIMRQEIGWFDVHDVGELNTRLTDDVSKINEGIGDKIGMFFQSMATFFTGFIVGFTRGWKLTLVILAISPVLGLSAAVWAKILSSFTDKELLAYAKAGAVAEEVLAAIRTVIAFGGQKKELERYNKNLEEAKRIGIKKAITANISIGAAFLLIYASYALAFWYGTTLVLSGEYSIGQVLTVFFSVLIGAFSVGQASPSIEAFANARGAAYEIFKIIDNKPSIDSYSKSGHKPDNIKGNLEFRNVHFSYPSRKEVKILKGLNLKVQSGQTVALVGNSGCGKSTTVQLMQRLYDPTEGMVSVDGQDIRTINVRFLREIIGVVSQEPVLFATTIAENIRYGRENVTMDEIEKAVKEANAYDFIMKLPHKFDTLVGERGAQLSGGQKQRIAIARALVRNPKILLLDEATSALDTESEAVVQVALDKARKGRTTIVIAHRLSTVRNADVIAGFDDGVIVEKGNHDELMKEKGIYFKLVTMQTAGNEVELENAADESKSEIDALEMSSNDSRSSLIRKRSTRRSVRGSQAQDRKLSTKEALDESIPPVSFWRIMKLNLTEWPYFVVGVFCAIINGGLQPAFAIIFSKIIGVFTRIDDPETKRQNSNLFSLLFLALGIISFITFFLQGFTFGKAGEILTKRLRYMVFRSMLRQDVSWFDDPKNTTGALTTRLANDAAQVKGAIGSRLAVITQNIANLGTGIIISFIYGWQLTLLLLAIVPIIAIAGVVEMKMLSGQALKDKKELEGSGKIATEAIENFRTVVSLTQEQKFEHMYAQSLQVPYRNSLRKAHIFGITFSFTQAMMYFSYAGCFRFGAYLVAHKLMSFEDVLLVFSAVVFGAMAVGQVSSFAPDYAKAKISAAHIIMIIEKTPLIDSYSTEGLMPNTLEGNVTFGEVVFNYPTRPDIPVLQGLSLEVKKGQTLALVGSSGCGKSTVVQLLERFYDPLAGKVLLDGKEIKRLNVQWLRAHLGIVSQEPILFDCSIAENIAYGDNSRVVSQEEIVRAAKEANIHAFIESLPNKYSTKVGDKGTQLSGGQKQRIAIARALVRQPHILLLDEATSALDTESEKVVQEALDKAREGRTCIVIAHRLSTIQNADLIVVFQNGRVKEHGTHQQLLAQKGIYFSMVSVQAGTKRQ

Row | SMILES | fold change (FC) [1] | other results
1 | COc1ccc(CN2C(=O)C(c3ccc(OC)c(OC)c3)=C(c3cc(OC)c(OC)c(OC)c3)C2=O)cc1OC | 13.2 | –
2 | COc1ccc(CCN2C(=O)C(c3ccc(OC)c(OC)c3)=C(c3cc(OC)c(OC)c(OC)c3)C2=O)cc1 | 12.7 | –
3 | COc1ccc(C2=C(c3cc(OC)c(OC)c(OC)c3)C(=O)N(Cc3cc(OC)c(OC)c(OC)c3)C2=O)cc1OC | 7.4 | –
4 | COc1ccc(C2=C(c3cc(OC)c(OC)c(OC)c3)C(=O)N(CC(=O)c3ccc(OCc4ccccc4)cc3)C2=O)cc1OC | 16.8 | –
5 | COc1ccc(C2=C(c3ccc(OC)c(OC)c3)C(=O)N(CC(=O)O)C2=O)cc1OC | 0.9 | –
6 | COc1ccc(CN2C(=O)C(c3ccc(OC)c(OC)c3)=C(c3cc(OC)c(OC)c(OC)c3)C2=O)cc1 | 18 | Ratio [2]: 4
7 | COc1ccc(C2=C(c3ccc(OC)c(OC)c3)C(=O)N(CCn3cnc4c(N)ncnc43)C2=O)cc1OC | 1.7 | –
8 | CCOC(=O)CN1C(=O)C(c2ccc(OC)c(OC)c2)=C(c2ccc(OC)c(OC)c2)C1=O | 7 | –
9 | COc1ccc(C2=C(c3cc(OC)c(OC)c(OC)c3)C(=O)N(c3cc(OC)c(OC)c(OC)c3)C2=O)cc1OC | 1.5 | –
10 | COc1ccc(CCN2C(=O)C(c3ccc(OC)c(OC)c3)=C(c3cc(OC)c(OC)c(OC)c3)C2=O)cc1OC | 4.6 | –
11 | COc1cc(C(=O)CN2C(=O)C(c3cc(OC)c(OC)c(OC)c3)=C(c3cc(OC)c(OC)c(OC)c3)C2=O)cc(OC)c1OC | 1.8 | –
12 | COc1ccc(C2=C(c3ccc(OC)c(OC)c3)C(=O)N(CCn3cnc4c(=O)n(C)c(=O)n(C)c43)C2=O)cc1OC | 1.2 | –
13 | COc1ccc(C2=C(c3ccc(OC)c(OC)c3)C(=O)N(CC(=O)c3ccc(OCc4ccccc4)cc3)C2=O)cc1OC | 10.4 | –
14 | COc1ccc(C2=C(c3ccc(OC)c(OC)c3)C(=O)N(CC(=O)c3ccc(OCc4ccccc4)c(OC)c3)C2=O)cc1OC | 42.7 | Ratio EC50 [3]: 4.8; Activity [4]: Active; IC50 [5]: > 100 µM; IC50 [6]: > 100 µM; Activity [7]: inactive; fold change (FC) [8]: 6.9; fold change (FC) [9]: 5.6; fold change (FC) [10]: 2.2; selectivity ratio [11]: > 1070; Drug uptake [12]: Active; IC50 [13]: > 100 µM; fold change (FC) [14]: 1.1
15 | COc1ccc(C2=C(c3cc(OC)c(OC)c(OC)c3)C(=O)N(CC(=O)c3ccc(OCc4ccccc4)c(OC)c3)C2=O)cc1OC | 42.7 | Ratio EC50 [3]: 4.1; IC50 [5]: > 100 µM; IC50 [6]: > 100 µM; Activity [7]: inactive; fold change (FC) [8]: 8.2; fold change (FC) [9]: 5.6; fold change (FC) [10]: 2.3; selectivity ratio [11]: > 909; IC50 [13]: > 100 µM; fold change (FC) [14]: 1.2
16 | COc1ccc(C2=C(c3ccc(OC)c(OC)c3)C(=O)N(CC(=O)c3cc(OC)c(OC)c(OC)c3)C2=O)cc1OC | 9.3 | –
17 | COc1ccc(C(=O)CN2C(=O)C(c3ccc(OC)c(OC)c3)=C(c3cc(OC)c(OC)c(OC)c3)C2=O)cc1OC | 5.1 | –
18 | C=CCOc1cc(CN2C(=O)C(c3ccc(OC)c(OC)c3)=C(c3ccc(OC)c(OC)c3)C2=O)cc(OCC=C)c1OCC=C | 3.8 | –
19 | CCOc1cc(CN2C(=O)C(c3ccc(OC)c(OC)c3)=C(c3ccc(OC)c(OC)c3)C2=O)cc(OCC)c1OCC | 1.9 | –
20 | COc1ccc(C(=O)CN2C(=O)C(c3ccc(OC)c(OC)c3)=C(c3cc(OC)c(OC)c(OC)c3)C2=O)cc1 | 7.2 | –
21 | COc1ccc(C(=O)CN2C(=O)C(c3cc(OC)c(OC)c(OC)c3)=C(c3cc(OC)c(OC)c(OC)c3)C2=O)cc1 | 4.9 | –
22 | COc1ccc(C2=C(c3cc(OC)c(OC)c(OC)c3)C(=O)N(CC(=O)c3cc(OC)c(OC)c(OC)c3)C2=O)cc1OC | 3.8 | –
23 | COc1ccc(C2=C(c3ccc(OC)c(OC)c3)C(=O)N(CC(=O)OC(C)(C)C)C2=O)cc1OC | 3.3 | –
24 | COc1ccc(C(=O)CN2C(=O)C(c3cc(OC)c(OC)c(OC)c3)=C(c3cc(OC)c(OC)c(OC)c3)C2=O)cc1OC | 3.3 | –
25 | COc1ccc(C2=C(c3ccc(OC)c(OC)c3)C(=O)N(Cc3cc(OC(C)C)c(OC(C)C)c(OC(C)C)c3)C2=O)cc1OC | 8.5 | –
26 | COc1ccc(CCN(C)CCCC(C#N)(c2ccc(OC)c(OC)c2)C(C)C)cc1OC (stereo not given) | – | Activity [7]: inactive
27 | C=CCOc1cc(CN2C(=O)C(c3ccc(OC)c(OC)c3)=C(c3cc(OC)c(OC)c(OC)c3)C2=O)cc(OCC=C)c1OCC=C | 6.8 | –
